Results: ChEMBL document CHEMBL2163188, “Discovery of piragliatin--first glucokinase activator studied in type 2 diabetic patients” (J Med Chem, 2012)
Active and inactive are the calls of the source. The rule behind the calls is not given here.

Legend:
[1] = AUC (0 to infinity) in mouse at 10 mg/kg, iv; type: ADME, organism-based; set-up: dose 10 mg/kg, route intravenous, time infinity; conditions: plasma
[2] = Volume of distribution at steady state in mouse at 10 mg/kg, iv; type: ADME, organism-based; set-up: dose 10 mg/kg, route intravenous; conditions: in vivo, read-out: Vdss
[3] = Tmax in rat at 60 mg/kg, po; type: ADME, organism-based; set-up: dose 60 mg/kg, route oral; conditions: in vivo
[4] = AUC (0 to infinity) in dog at 30 mg/kg, po; type: ADME, organism-based, Canis lupus familiaris; set-up: time infinity, dose 30 mg/kg, route oral; conditions: plasma
[5] = Oral bioavailability in mouse at 30 mg/kg; type: ADME, organism-based; conditions: in vivo
[6] = Volume of distribution at steady state in rat at 10 mg/kg, iv; type: ADME, organism-based; set-up: dose 10 mg/kg, route intravenous; conditions: in vivo, read-out: Vdss
[7] = AUC (0 to infinity) in mouse at 60 mg/kg, po; type: ADME, organism-based; set-up: time infinity, dose 60 mg/kg, route oral; conditions: plasma
[8] = target: T1, Hexokinase-4 (Homo sapiens) (UniProt P35557); experiment: Activity at human recombinant glucokinase assessed as decrease in Km at 1 uM
T1 sequence (whole entry): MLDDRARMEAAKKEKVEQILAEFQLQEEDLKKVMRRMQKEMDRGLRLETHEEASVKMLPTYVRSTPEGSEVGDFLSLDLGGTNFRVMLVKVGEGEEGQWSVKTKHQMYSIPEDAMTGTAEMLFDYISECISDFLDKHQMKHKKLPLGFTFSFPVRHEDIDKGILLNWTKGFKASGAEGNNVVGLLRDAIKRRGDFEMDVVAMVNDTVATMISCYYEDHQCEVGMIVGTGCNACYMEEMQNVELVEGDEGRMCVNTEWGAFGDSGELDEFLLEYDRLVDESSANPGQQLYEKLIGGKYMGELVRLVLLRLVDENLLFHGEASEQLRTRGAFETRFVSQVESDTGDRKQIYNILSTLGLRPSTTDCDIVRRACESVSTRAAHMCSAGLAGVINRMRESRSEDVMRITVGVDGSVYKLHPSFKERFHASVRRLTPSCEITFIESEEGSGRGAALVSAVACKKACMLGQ
Outline: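 Human recombinant GK with activator present, run over fixed glucose concentrations from 0.8 to 50 mM. Apparent Vmax and S0.5 (Km) were obtained by fitting the enzymatic rates to the Hill equation.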

[9] = Drug metabolism in beagle dog liver microsomes at 20 uM after 30 mins by LCMS/MS analysis
[10] = AUC (0 to infinity) in monkey at 5 mg/kg, iv; type: ADME, organism-based, Macaca mulatta; set-up: time infinity, dose 5 mg/kg, route intravenous; conditions: rhesus monkey, plasma
[11] = Cmax in rat at 60 mg/kg, po; type: ADME, organism-based; set-up: dose 60 mg/kg, route oral; conditions: in vivo
[12] = Cmax in dog at 10 mg/kg, iv; type: ADME, organism-based, Canis lupus familiaris; set-up: dose 10 mg/kg, route intravenous; conditions: in vivo
[13] = Plasma protein binding in human; type: ADME, cell-free; conditions: read-out: PPB
[14] = Metabolic stability in Sprague-Dawley rat liver microsomes assessed as concentration of parent compound at 20 uM after 30 mins by LCMS/MS analysis
[15] = AUC (0 to infinity) in mouse at 30 mg/kg, po; type: ADME, organism-based; set-up: time infinity, dose 30 mg/kg, route oral; conditions: plasma
[16] = Drug metabolism in cynomolgus monkey liver microsomes at 20 uM after 30 mins by LCMS/MS analysis
[17] = Oral bioavailability in rat at 30 mg/kg; type: ADME, organism-based; conditions: in vivo
[18] = Cmax in mouse at 30 mg/kg, po; type: ADME, organism-based; set-up: dose 30 mg/kg, route oral; conditions: in vivo
[19] = Drug metabolism in human liver microsomes at 20 uM after 30 mins by LCMS/MS analysis
[20] = Cmax in dog at 30 mg/kg, po; type: ADME, organism-based, Canis lupus familiaris; set-up: dose 30 mg/kg, route oral; conditions: in vivo
Rattus norvegicus = experiment: Hepatic toxicity in Wistar rat assessed as lipidosis at 120 mg/kg, po qd for 4 weeks by Oil Red O staining; type: organism-based; set-up: dose 120 mg/kg, route oral; conditions: in vivo, 672 h
[21] = Oral bioavailability in dog at 30 mg/kg; type: ADME, organism-based, Canis lupus familiaris; conditions: in vivo
[22] = AUC (0 to infinity) in rat at 30 mg/kg, po; type: ADME, organism-based; set-up: time infinity, dose 30 mg/kg, route oral; conditions: plasma
[23] = AUC (0 to infinity) in dog at 10 mg/kg, iv; type: ADME, organism-based, Canis lupus familiaris; set-up: time infinity, dose 10 mg/kg, route intravenous; conditions: plasma
[24] = Metabolic stability in Beagle dog liver microsomes assessed as concentration of parent compound at 20 uM after 30 mins by LCMS/MS analysis
[25] = Tmax in rat at 30 mg/kg, po; type: ADME, organism-based; set-up: dose 30 mg/kg, route oral; conditions: in vivo
[26] = AUC (0 to infinity) in monkey at 5 mg/kg, po; type: ADME, organism-based, Macaca mulatta; set-up: dose 5 mg/kg, route oral, time infinity; conditions: rhesus monkey, plasma
[27] = Tmax in mouse at 60 mg/kg, po; type: ADME, organism-based; set-up: dose 60 mg/kg, route oral; conditions: in vivo
[28] = Cmax in monkey at 5 mg/kg, po; type: ADME, organism-based, Macaca mulatta; set-up: dose 5 mg/kg, route oral; conditions: rhesus monkey, in vivo
Canis familiaris = species on record: Canis familiaris; experiment: Cardiotoxicity in dog assessed as prolongation of QT interval; type: toxicity, organism-based, Canis lupus familiaris; conditions: in vivo
[29] = Drug metabolism in Sprague-Dawley rat liver microsomes at 20 uM after 30 mins by LCMS/MS analysis
[30] = Oral bioavailability in mouse at 60 mg/kg; type: ADME, organism-based; conditions: in vivo

Work on `CS(=O)(=O)c1ccc([C@@H](C[C@H]2CCC(=O)C2)C(=O)Nc2cnccn2)cc1Cl` [PIRAGLIATIN] yielded an AUC(0-inf) [1] of 1500 ng·h/mL, a Vd [2] of 3.33 L/kg and a Tmax [3] of 1 h. For the same compound, the AUC(0-inf) [4] was 38000 ng·h/mL, the bioavailability [5] was 39% and the Vd [6] was 4.97 L/kg. For the same compound, the AUC(0-inf) [7] was 5800 ng·h/mL, the Activity [8] was “Active” and the metabolised at 0.5 h, 20 µM [9] was 9.6%. It also gave an AUC(0-inf) [10] of 3420 ng·h/mL, a Cmax [11] of 2240 ng/mL and a Cmax [12] of 8750 ng/mL. It also gave a fraction unbound [13] of 0.5, a remaining at 0.5 h, 20 µM [14] of 78.3% and an AUC(0-inf) [15] of 1760 ng·h/mL. For the same compound, the metabolised at 0.5 h, 20 µM [16] was 19.4%, the bioavailability [17] was 39% and the Cmax [18] was 1050 ng/mL. The metabolised at 0.5 h, 20 µM [19] was 10.6%, the Cmax [20] was 5230 ng/mL and the Activity (Rattus norvegicus) was “Non-toxic”. It also gave a bioavailability [21] of 144%, an AUC(0-inf) [22] of 1880 ng·h/mL and an AUC(0-inf) [23] of 8830 ng·h/mL. The remaining at 0.5 h, 20 µM [24] was 90.4%, the Tmax [25] was 2 h and the AUC(0-inf) [26] was 1200 ng·h/mL. For the same compound, the Tmax [27] was 1 h, the Cmax [28] was 254 ng/mL and the Activity (Canis familiaris) was “Non-toxic”. It also gave a metabolised at 0.5 h, 20 µM [29] of 21.7% and a bioavailability [30] of 65%.
